Bioassay records: PubChem, several laboratories
Cardio protect = cardioprotection against H2O2-induced cell death, primary screen, uHTS, H9c2 cells, ATPLite luminescence. H9c2 cardiomyocytes, H2O2 injury protection, 2 h. 360,000 compounds, 0.63% hits. protection from H2O2 cell death, % at 20 µM;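 active = compounds giving at least 50% protection of heart cells from peroxide-induced death in the single-dose screen, raw or plate-pattern-corrected value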;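 also: 0% = DMSO wells with peroxide and 100% = DMSO wells without peroxide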
pCIP destab = p/CIP-EGFP fusion destabilizers, primary screen, fluorescence, F442A cells | 16 h | decrease of EGFP signal, % at 10 µM | Q05BA5 | 290,000 compounds, 0.01% hits;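 active = EGFP signal decrease of at least 30% at 10 µM or well 3 SD below plate mean, unless failing retest; inactive = the rest, including hits failing retest or dose response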
CTSL1 counter = Fasciola hepatica cathepsin L1 inhibitors, primary screen, counter-screen for PFM18AAP inhibitor project, biochemical, QFRET, fluorogenic peptide substrate | AID 1906, 2009 | recombinant F. hepatica cathepsin L1, Z-Leu-Arg-MCA fluorescence | inhibition, % at 5.96 µM | 300,000 compounds, 0.49% hits;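 active = inhibition above the mean of all tested compounds plus 3 SD, set per screening campaign, cut at about 17% in these data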;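 also: 0% = plate median of test compound wells and 100% = 1 µM Z-Phe-Ala-diazomethylketone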
T cruzi repl = inhibitors of intracellular T. cruzi growth, primary screen, luminescence, NIH3T3 host cells | T. cruzi beta-gal in NIH3T3, 90 h | AID 1885, 2009 | 300,000 compounds, 1.4% hits | inhibition, % (no concentration beside the values);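 active = mean inhibition across valid replicates above about 55%, limit read from the data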;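 also: signal also drops with host cell toxicity which is not excluded here; 0% = plate median of DMSO wells and 100% = zero luminescence signal; higher percent means less beta-gal luminescence so fewer parasites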
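Assay system: NIH/3T3 fibroblasts plus reporter T. cruzi. Amount: NIH/3T3 cells, 5,000 per well. Buffer or medium: DMEM, 2% fetal bovine serum. Doses: compound pinned at 50 nL/well, DMSO. Schedule: ≥90 h infection period, 3 h prior cell attachment. Signal: luminescent β-galactosidase signal after 60 min lysis. Read-out: parasite load inhibition, %.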
PP5 primary = PP5 phosphatase inhibitors, primary screen, biochemical, fluorescence; Serine/threonine-protein phosphatase 5 (Homo sapiens), P53041; 320,000 compounds, 0.18% hits; inhibition, % at 6.7 µM; purified PP5c, OMFP substrate fluorescence;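 active = inhibition above the campaign's mean inhibition across all tested compounds plus 3 SD, cut at about 9.5% in these data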;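 also: 0% = DMSO only and 100% = 100 µM cantharidin control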
GASC-1 inh = inhibitors of GASC-1 histone demethylase, primary screen, biochemical, fluorescence, DELFIA europium. Lysine-specific demethylase 4C (Homo sapiens), Q9H3R0. GST-JMJD2C(1-420) H3K9me3 demethylation. inhibition, % at 2.35 µM. 330,000 compounds, 0.069% hits;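 active = more than half of a compound's replicate wells show inhibition beyond 50%, single wells judged on their own value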;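 also: signal counts dimethyl H3K9 product captured on neutravidin plate; 0% = median of DMSO wells and 100% = 0.3 times that DMSO median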
Target sequence (Q9H3R0 1-420 limits assumed): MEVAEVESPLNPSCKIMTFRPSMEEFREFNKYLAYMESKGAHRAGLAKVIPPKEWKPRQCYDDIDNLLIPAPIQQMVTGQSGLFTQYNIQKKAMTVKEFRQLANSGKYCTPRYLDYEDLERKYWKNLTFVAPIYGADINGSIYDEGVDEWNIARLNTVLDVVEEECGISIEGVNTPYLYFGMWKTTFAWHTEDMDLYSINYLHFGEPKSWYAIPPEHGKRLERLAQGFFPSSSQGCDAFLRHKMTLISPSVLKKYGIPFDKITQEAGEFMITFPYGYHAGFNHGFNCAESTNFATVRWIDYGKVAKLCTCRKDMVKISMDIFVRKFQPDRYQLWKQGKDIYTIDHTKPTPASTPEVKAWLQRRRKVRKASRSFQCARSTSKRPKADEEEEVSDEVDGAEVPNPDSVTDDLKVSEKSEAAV
* marks the source's active call; other numbers are inactive results. This is a sample that favours compounds with a hit; in the whole collection about 2.4% have one here.

What do the screens show for `Clc1nssc1=Nc1ccc(Br)cc1`?
Cardio protect: -37; pCIP destab: 0; T cruzi repl: -97; GASC-1 inh: -2

How did COc1ccc(NC(=O)COc2coc(CN3c4ccccc4CC3C)cc2=O)cc1 (stereo not drawn) do in these assays?
Cardio protect: -8; CTSL1 counter: -4; T cruzi repl: -7; PP5 primary: -1; GASC-1 inh: 8

Results for O=C(/C=C1\NC2(CCCC2)Cc2ccccc21)C(=O)N/N=C/c1ccc(O)c(O)c1 ?
Cardio protect: 102*; pCIP destab: -25; CTSL1 counter: 2; T cruzi repl: 3; PP5 primary: 5; GASC-1 inh: -33

Results for O=C(Nc1ccc(N2CCN(C(=O)c3cccs3)CC2)cc1)c1ccc([N+](=O)[O-])o1 ?
Cardio protect: -16; pCIP destab: -40; T cruzi repl: 36; GASC-1 inh: 4

What do the screens show for `CN1CCc2cc(O)c(O)cc2C(c2ccccc2)C1` (stereo not drawn)?
Cardio protect: 54*; CTSL1 counter: -2; PP5 primary: 2

What do the screens show for `O=C(Nc1nc2cc3c(cc2s1)OCO3)C1CCCCC1`?
Cardio protect: -3; pCIP destab: -4; CTSL1 counter: 1; T cruzi repl: 1; PP5 primary: 6; GASC-1 inh: 1

Results for COc1ccc(Br)cc1C(=O)Nc1cccc(NC(=O)c2ccco2)c1 ?
Cardio protect: 64*; pCIP destab: 12; CTSL1 counter: 0; T cruzi repl: 33; PP5 primary: 2; GASC-1 inh: -2

What do the screens show for `Cc1cccc(C)c1NC(=O)CN(C)C(=O)CN1C(=O)NC2(CCCC2)C1=O`?
Cardio protect: 0; CTSL1 counter: 1; T cruzi repl: -9; PP5 primary: 1; GASC-1 inh: 0

Results for CCc1c(C)nc2cc(-c3cc(OC)cc(OC)c3)nn2c1N1CCN(CCN2CCOCC2)CC1 ?
Cardio protect: 91*; pCIP destab: 4; CTSL1 counter: -3; T cruzi repl: 12; PP5 primary: 2; GASC-1 inh: 11

How did Cc1ccc(CNC(=O)CCC2CCCN(Cc3cc4ccccc4o3)C2)o1 (stereo not drawn) do in these assays?
Cardio protect: 7; pCIP destab: -2; CTSL1 counter: 2; T cruzi repl: 56*; PP5 primary: -2; GASC-1 inh: 3

How did CCOc1ccccc1N1CCN(CC(=O)Nc2ccnn2C2CCCC2)CC1 do in these assays?
Cardio protect: -4; PP5 primary: 5; GASC-1 inh: -7

What do the screens show for `CCN1CCN(CCCOc2ccc(-c3ccccc3)cc2)CC1`?
pCIP destab: -9; CTSL1 counter: -13; T cruzi repl: 72*; PP5 primary: 3; GASC-1 inh: 2

How did COc1ccccc1NC(=O)C(C)OC(=O)CCCc1c[nH]c2ccccc12 (stereo not drawn) do in these assays?
Cardio protect: -10; CTSL1 counter: -16; T cruzi repl: 5; PP5 primary: 2; GASC-1 inh: 5

What do the screens show for `COc1ccc2[nH]c3c(C)c4ccncc4c(C)c3c2c1`?
Cardio protect: 2; pCIP destab: -15; CTSL1 counter: -2; T cruzi repl: 58*; PP5 primary: 7; GASC-1 inh: -8

Results for c1ccc(CNc2nc(-c3cccnc3)nc3ccccc23)cc1 ?
Cardio protect: 0; pCIP destab: -9; T cruzi repl: 45; GASC-1 inh: -4

What do the screens show for `O=C1C=C(N2CCOCC2)c2cccc3cccc1c23`?
Cardio protect: 61*

How did CCN(CC)C(=O)C1=C(C)N(Cc2ccccc2)C(=O)C(CC(=O)NCCN2CCOCC2)C1 (stereo not drawn) do in these assays?
Cardio protect: 8

Results for CCN(CC)CCn1c(=N)n(CCOc2ccccc2)c2ccccc21 ?
Cardio protect: -15; pCIP destab: -6; CTSL1 counter: 0; T cruzi repl: 69*; PP5 primary: 4; GASC-1 inh: 9

How did N#Cc1ccc(CSc2ccc(S(=O)(=O)N3CCCCCC3)cn2)cc1 do in these assays?
Cardio protect: -6

How did O=C(CCl)N(C/C=C/c1ccccc1)c1ccc2c(c1)OCCO2 do in these assays?
Cardio protect: -29; pCIP destab: 4; CTSL1 counter: 10; T cruzi repl: 93*; PP5 primary: 4; GASC-1 inh: 0

Results for CCn1cc(C(=O)NC2CCCc3c2cnn3-c2cccc(C)c2C)cn1 (stereo not drawn) ?
Cardio protect: -16; pCIP destab: -16; CTSL1 counter: -3; T cruzi repl: -38; PP5 primary: 4; GASC-1 inh: -14

Results for COc1ccc2nc(NC(=S)N(C)C)sc2c1 ?
Cardio protect: -7; pCIP destab: -2; CTSL1 counter: 1; T cruzi repl: 60*; PP5 primary: 4; GASC-1 inh: -11

How did Cc1ccc(/C=C/C(=O)OC(C)C(=O)Nc2ccc(Cl)cn2)o1 (stereo not drawn) do in these assays?
Cardio protect: 31; pCIP destab: -4; CTSL1 counter: 28*; T cruzi repl: -7; PP5 primary: 0; GASC-1 inh: 7

How did Oc1ccc(/C=N/N2CCCCC2)cc1O do in these assays?
Cardio protect: 69*; pCIP destab: -5; CTSL1 counter: -2; T cruzi repl: -70; PP5 primary: 4; GASC-1 inh: 6

Results for CC1CN(c2nc3ccccc3nc2C(C#N)C(=O)OC2CCCCC2)CC(C)O1 (stereo not drawn) ?
Cardio protect: 8; pCIP destab: -6; CTSL1 counter: -1; T cruzi repl: 63*; PP5 primary: 1; GASC-1 inh: 3
